Published values from different studies.
Each line is one published result; the experiments were not run side by side.
Organism: Trypanosoma brucei
Observed: parasite growth

| SMILES | assay | system | setting | endpoint | value |
| --- | --- | --- | --- | --- | --- |
| ClCCOC1c2ccccc2CCc2ccccc21 |  |  |  | EC50 | 27900 nM |
| COc1ccc(CNC(=O)c2ccc(CNCc3cnc4nc(N)nc(N)c4n3)cc2)cc1OC | resazurin |  | 10 µM, 72 h | inhibition | 36% |
| NNC(=O)CN1C(=O)CNC2(C1=O)C1CC3CC(C1)CC2C3 (centres unmarked) |  |  | pH 7.4, blood stage | IC50 | 118000 nM |
| Nc1nc(N)c2nc(CNc3ccc(C(=O)N4CCC(C(=O)O)CC4)cc3)cnc2n1 | resazurin |  | 10 µM, 72 h | inhibition | 8% |
| Fc1ccc(-c2ncn(C3CCNCC3)c2-c2ccnc(Oc3ccc(Oc4ccccc4)cc3)n2)cc1 |  |  |  | EC50 | 794 nM |
| O=[N+]([O-])c1c(CS(=O)(=O)c2ccccc2)nc2c(-c3cccc(C(F)(F)F)c3)cc(Cl)cn12 | resazurin |  | trypomastigote | IC50 | 40 to 160 nM |
| Nc1nccc(C#Cc2cncnc2Nc2ccc(OCc3cccc(F)c3)c(Cl)c2)n1 |  |  |  | EC50 | 3160 nM |
| COC(=O)C1CCN(C(=O)c2ccc(SCc3cnc4nc(N)nc(N)c4n3)nc2)CC1 | resazurin |  | 10 µM, 72 h | inhibition | 16% |
| COc1cc(N2CCN(C(C)C)CC2)ccc1Nc1nc(Nc2ccc(F)cc2C(N)=O)c2cc[nH]c2n1 |  |  |  | EC50 | 200 nM |
| N=C(N)c1ccc(OCCCCCOc2ccc(C(=N)N)cc2)cc1 |  |  |  | EC90 | 6.2 nM |
| O=C(Cn1ccnc1[N+](=O)[O-])NCc1ccccc1 |  |  |  | IC50 | 96000 nM |
| Cc1cc(NC(=O)Nc2ccc3c(c2)OC(F)(F)O3)cc(C(F)(F)F)n1 |  | RHODESIENSE STIB900 |  | IC50 | 5100 nM |
| Cc1ccc(C(=O)Nc2ccc(S(=O)(=O)O)c3cc(S(=O)(=O)O)cc(S(=O)(=O)O)c23)cc1NC(=O)c1cccc(NC(=O)Nc2cccc(C(=O)Nc3cc(C(=O)Nc4ccc(S(=O)(=O)O)c5cc(S(=O)(=O)O)cc(S(=O)(=O)O)c45)ccc3C)c2)c1 | resazurin | RHODESIENSE |  | IC50 | 50 nM |
| COC(=O)C1CCN(C(=O)c2ccc(NCc3cnc4nc(N)nc(N)c4n3)cn2)CC1 | resazurin |  | 10 µM, 72 h | inhibition | 10% |
| [O-][S+]1CCN(Cc2ccc(-c3ccc4ncnc(Nc5ccc(OCc6ccccc6)c(Cl)c5)c4c3)o2)CC1 |  |  |  | EC50 | 631 nM |
| CN(C)CCCN1c2ccccc2Sc2ccc(Cl)cc21 |  |  | blood stage | EC50 | 4210 nM |

| SMILES | assay | system | setting | endpoint | value |
| --- | --- | --- | --- | --- | --- |
| CS(=O)(=O)CCNCc1ccc(-c2ccc3ncnc(Nc4ccc(OCc5cccc(F)c5)c(C(F)(F)F)c4)c3c2)o1 |  |  |  | EC50 | 2000 nM |
| CCCOC(=O)C1CCN(C(=O)c2ccc(N(C)Cc3cnc4nc(N)nc(N)c4n3)cc2)CC1 | resazurin |  | 10 µM, 72 h | inhibition | 51% |
| Cc1ccc2nc(-c3ccc(F)c(F)c3)c(CN3CCN(C4CCCCC4)CC3)n2c1 |  |  | 48 h | EC90 | > 20000 nM |
| NS(=O)(=O)c1ccc(Nc2cc(-c3ccc(O)c(F)c3)n[nH]2)cc1 |  |  |  | EC50 | 6310 nM |
| COC(=O)C1CCN(C(=O)Cc2ccc(NCc3cnc4nc(N)nc(N)c4n3)cc2)CC1 | resazurin |  | 10 µM, 72 h | inhibition | 23% |
| Cc1ccc2nc(-c3ccc(F)c(F)c3)c(CN3CCC(Cc4ccccc4)CC3)n2c1 |  |  | 48 h | EC50 | 16600 nM |
| COc1cc2c(cc1Nc1nc(Nc3ccsc3C(N)=O)c3cc[nH]c3n1)N(C(=O)CN(C)C)CCC2 |  |  |  | EC50 | 631 nM |
| CN(Cc1cnc2nc(N)nc(N)c2n1)c1ccc(C(=O)N2CCCCC2)cc1 | resazurin |  | 10 µM, 72 h | inhibition | 48% |
| COc1cc(Nc2nccc(Nc3ccc4c(C)n[nH]c4c3)n2)cc(OC)c1OC |  |  |  | EC50 | 631 nM |
| OC1c2ccccc2CCc2ccccc21 |  |  |  | EC50 | 51300 nM |
| Cc1ccc2nc(-c3ccc(Cl)cc3)cn2c1 |  |  | 48 h | EC90 | > 20000 nM |
| Clc1ccc2c(c1)N(CCCN1CCN(CCCc3ccccc3)CC1)c1ccccc1S2 |  |  |  | EC50 | 775 nM |
| COc1ccc(C(=O)Nc2ccc(NC(=N)N)c(OCc3cc(OC)ccc3OC)c2)cc1 |  |  |  | IC50 | 800 nM |
| Cc1ccc(C(=O)Nc2ccc(S(=O)(=O)O)c3cc(S(=O)(=O)O)cc(S(=O)(=O)O)c23)cc1NC(=O)c1cccc(NC(=O)Nc2cccc(C(=O)Nc3cc(C(=O)Nc4ccc(S(=O)(=O)O)c5cc(S(=O)(=O)O)cc(S(=O)(=O)O)c45)ccc3C)c2)c1 | resazurin | RHODESIENSE STIB900 |  | IC50 | 35 nM |
| O=C(Nc1ccnc(C(F)(F)F)c1)Nc1cccc2c1OC(F)(F)O2 |  | RHODESIENSE STIB900 |  | IC50 | 14000 nM |
| COc1ccc(Oc2ccc(CNCc3cnc4nc(N)nc(N)c4n3)cc2)cc1 | resazurin |  | 10 µM, 72 h | inhibition | 31% |
